Experiments:
Type in all cases: functional
Conditions in all cases: read-out: GI
Candida albicans [1] = experiment: Antifungal activity against Candida albicans CAI4 expressing delta-cph1/delta-efg1 gene assessed as growth inhibition at 1 ug/ml by CLSI M27-A3 method
Summary of the method: (§1)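 CLSI M27-A3 broth microdilution in RPMI, read after 48 h. Strains pre-grown 18 h in YEPD at 30°C. Final inoculum 0.5×10^2–2.5×10^3 cells/ml. Two-fold dilutions in RPMI came from a 1600 µg/ml stock in water with 9% DMSO; final DMSO was 0.09%. OD405 read, % inhibition = 100 − (CTW−SCW)/(GCW−SCW). Triplicate on three occasions, mean±SD.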

Candida albicans [2] = experiment: Antifungal activity against Candida albicans CAI4 expressing delta-cph1/delta-efg1 (EFG1) gene assessed as growth inhibition at 1 ug/ml by CLSI M27-A3 method; summary of the method: as §1
Candida albicans [3] = experiment: Antifungal activity against Candida albicans CAI4 expressing delta-cph1 (CPH1) gene assessed as growth inhibition at 1 ug/ml by CLSI M27-A3 method; summary of the method: as §1
Candida albicans [4] = experiment: Antifungal activity against Candida albicans 90028 assessed as growth inhibition at 1 ug/ml by CLSI M27-A3 method; summary of the method: as §1
Candida albicans [5] = experiment: Antifungal activity against Candida albicans CAI4 expressing delta-cph1 gene assessed as growth inhibition at 1 ug/ml by CLSI M27-A3 method; summary of the method: as §1
Candida albicans [6] = experiment: Antifungal activity against Candida albicans CAI4 expressing delta-efg1 gene assessed as growth inhibition at 1 ug/ml by CLSI M27-A3 method
Summary of the method: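 CLSI M27-A3 broth microdilution in RPMI. Final inoculum 0.5×10^2 to 2.5×10^3 cells/ml. Seven two-fold concentrations from 0.25 to 16 µg/ml, with DMSO held at 0.09% (v/v) in all wells. Compound-free growth controls and sterility controls are run for each strain. […] Triplicate on three occasions.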

Candida albicans [7] = experiment: Antifungal activity against Candida albicans CAI4 expressing delta-efg1 (EFG1) gene assessed as growth inhibition at 1 ug/ml by CLSI M27-A3 method; summary of the method: as §1

Measured: inhibition of growth at 1 µg/mL

C[C@@H]1[C@H](O)[C@@H](C)/C=C/C=C/C=C/C=C/C=C/C=C/C=C/[C@H](O[C@@H]2O[C@H](C)[C@@H](O)[C@H](N)[C@@H]2O)C[C@@H]2O[C@](O)(C[C@@H](O)C[C@@H](O)[C@H](O)CC[C@@H](O)C[C@@H](O)CC(=O)O[C@H]1C)C[C@H](O)[C@H]2C(=O)O [AMPHOTERICIN B]
100%: Candida albicans [1] | Candida albicans [2] | Candida albicans [3] | Candida albicans [4] | Candida albicans [5] | Candida albicans [6] | Candida albicans [7]

Reference: ChEMBL document CHEMBL3351861, “New synthetic sulfone derivatives inhibit growth, adhesion and the leucine arylamidase APE2 gene expression of Candida albicans in vitro” (2015)
